These results are taken from ChEMBL document CHEMBL4513216, “Probing the Open Global Health Chemical Diversity Library for Multistage-Active Starting Points for Next-Generation Antimalarials” (ACS Infect Dis, 2020).

A short description of the data set: Toxicity liver stage against HepG2, at 10uM. Particulars: human, HepG2-A16-CD81EGFP cells; read-out: INHIBITION
Details: test concentration 10 uM, cell line HepG2-A16-CD81EGFP. The data set is classed as cell-based. The procedure, abridged:
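Uninfected HepG2-A16-CD81EGFP cells, 3 × 10^3 per well, 1536-well, plated on prespotted compound at 10 μM final, parasite-free screening media added to match infected plates; puromycin 10 μM positive, DMSO 0.5% negative; run in parallel with 48 h PbLuc assay at 37 °C, 5% CO2; viability by CellTiter-Glo luminescence, normalized to controls.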
In the case of `c1ccc2c(Cc3nnc([C@H]4CCN(CC5CC5)C4)o3)c[nH]c2c1`, the cytotoxicity at 10 µM came out at 4.73%. With `CC(=O)c1cn(CCC(=O)Nc2c3c(nn2C)CSC3)c2ccccc12`, the cytotoxicity at 10 µM is -1.93%. For the compound `CC(C)C1SCC(=O)Nc2c1cnn2-c1ccc(Cl)cc1F` (stereo not drawn), the cytotoxicity at 10 µM is 17.2%. With `Cc1cnc2n(c1=O)C(CC(=O)NCc1cccs1)CS2` (stereo not drawn), the cytotoxicity at 10 µM came to 4.68%. For `Cc1nnc2ccc(OCCNS(C)(=O)=O)nn12`, the cytotoxicity at 10 µM was -6.02%. Next, `CCS(=O)(=O)N1CCC(c2nnc(C(F)(F)F)o2)CC1`: -11%; `CN(C)c1ccc(C(O)CNC(=O)NCCCc2ccccc2)cc1` (stereo not drawn): -10%; `O=C(NCCn1nc(-n2cncn2)ccc1=O)c1ccsc1`: 1.99%.

On to `Cc1cc(S(=O)(=O)N2CCC(S(C)(=O)=O)C2)ccc1F` (stereo not drawn), for which the cytotoxicity at 10 µM turned out to be 0.246%. As for `COC(=O)c1ccc(C(=O)NCc2nn(C)c3c2COCC3)cc1`, the cytotoxicity at 10 µM came to 7.91%. Next, `O=C(Cc1cccs1)Nc1cnn(C2CCOC2)c1` (stereo not drawn): -7.86%. In the case of `Cc1ccoc1C(=O)N1CC(C(=O)NCC2CC2)C2(CCOCC2)C1` (stereo not drawn), the cytotoxicity at 10 µM is -3%.

With `O=c1[nH]nc2c(S(=O)(=O)N3CCCC3)cccn12`, the cytotoxicity at 10 µM is -4.52%.

In the case of `CCc1c(C(=O)O)nnn1-c1cccc(C)c1C`, the cytotoxicity at 10 µM was -16.1%. Regarding `Cc1c(CN2CCOCC2)c(O)n(CCc2ccccc2)c(=O)c1C#N`, the cytotoxicity at 10 µM was 4.1%.

For the compound `CCOCCCNC(=O)c1cc(OC)c2ccoc2c1`, the cytotoxicity at 10 µM came to 6.51%.

As to `Cc1cc(C)n(CC(=O)Nc2cc(-c3ccncc3)[nH]n2)n1`, the cytotoxicity at 10 µM is -5.77%. As to `O=C(CCn1cccn1)N1CCC(c2nnc(-c3ccsc3)o2)CC1`, the cytotoxicity at 10 µM stood at 4.25%.

As to `CNC(=O)C1CCCN(C(=O)c2cncs2)C1` (stereo not drawn), the cytotoxicity at 10 µM is 4.94%. With `Cc1nn(C)cc1-c1cc(C(=O)NCC(C)(C)c2ccc(F)cc2)n[nH]1`, the cytotoxicity at 10 µM is -1.29%. `CSc1ncc(C(=O)NCCn2nccc2C)cn1`: the cytotoxicity at 10 µM stood at 2.86%.

Regarding `CNC(=O)CNC(=O)Nc1ccc(Br)c(F)c1`, the cytotoxicity at 10 µM was found to be 5.44%.

Regarding `N#Cc1cn(C2CC2)c(=O)n(Cc2noc(-c3cccs3)n2)c1=O`, the cytotoxicity at 10 µM was determined as 13%. As for `CC(C)n1nnnc1-c1ccc(NC(=O)C(C)(C)C#N)cc1F`, the cytotoxicity at 10 µM was -7.36%. Next, `COc1c(C2CCCN2Cc2nnc(C3CC3)n2C)c(C)nn1C` (stereo not drawn): 7.06%; `Cc1nc(C)c(C(=O)Nc2ccc(-c3nnc(N(C)C)o3)cc2)o1`: 1.87%. For `CC(c1ccco1)N(C(=O)Cn1nc2n(c1=O)CCCCC2)C1CC1` (stereo not drawn), the cytotoxicity at 10 µM is -6.17%. Next, `CC(c1ccco1)N(C)C(=O)NCCOc1ccc(C#N)cc1` (stereo not drawn): -2.98%.

Consider `O=C(c1cc(C2CC2)[nH]n1)N1CCN(c2nccs2)CC1`, for which the cytotoxicity at 10 µM worked out at 1.39%.

`O=C(c1cnc(NCCC2CCCO2)c(Cl)c1)N1CCOCC1` (stereo not drawn): the cytotoxicity at 10 µM was determined as 7.74%. With `CC(C)(C(=O)NCCS(N)(=O)=O)c1cccc(Br)c1`, the cytotoxicity at 10 µM was -8.35%. On to `N#Cc1cc(CSCCN2CCOCC2)ccc1F`, for which the cytotoxicity at 10 µM was -7.73%.

`CN(Cc1ccco1)C(=O)NCc1nnc2n1CCC2`: the cytotoxicity at 10 µM came out at 16.9%.

Consider `Cn1nccc1CNS(=O)(=O)c1cc(F)ccc1Br`, for which the cytotoxicity at 10 µM amounted to 11.8%. As to `Cc1cc(N2CCN(C(=O)c3cc(Cl)c[nH]3)CC2)nc(C)n1`, the cytotoxicity at 10 µM was -2.43%. As for `Cc1nn(CC(=O)N2CCN(c3cnccn3)CC2)c(C)c1Cl`, the cytotoxicity at 10 µM was determined as 7.76%. Turning to `CC(C)c1nnc2n1CC(CNCc1ccsc1)CC2` (stereo not drawn), the cytotoxicity at 10 µM is -1.61%. As to `O=C(NCCNc1ncccn1)N1CCCC1c1ccc(F)cc1` (stereo not drawn), the cytotoxicity at 10 µM was 0.932%. With `CCN(CC)C(CNC(=O)c1ccc(S(=O)(=O)NC)cc1)c1ccco1` (stereo not drawn), the cytotoxicity at 10 µM is -13.5%. For the compound `CN1CCCN(C(=O)c2cnsn2)c2cc(Cl)ccc21`, the cytotoxicity at 10 µM was -7.34%. In the case of `Cc1ccsc1CN(C)Cn1nccc1-c1cccnc1`, the cytotoxicity at 10 µM came out at 7.49%.

For the compound `Cc1ccc(F)cc1NC(=O)CCn1cncn1`, the cytotoxicity at 10 µM was -0.639%. For the compound `O=C(Cc1ccc(S(=O)(=O)C(F)F)cc1)N1CCCC1`, the cytotoxicity at 10 µM is -13.5%. For `O=C1C(Sc2nnnn2C2CC2)CCN1c1ccccc1F` (stereo not drawn), the cytotoxicity at 10 µM was 4.05%. As to `CC(C)N(CCCNC(=O)C1CC1)S(C)(=O)=O`, the cytotoxicity at 10 µM is -5.55%.

Take `Cc1noc(CCCc2nc(C3CCOC3)no2)n1` (stereo not drawn): the cytotoxicity at 10 µM is 3.5%. In the case of `O=C(C1CCCN(CCc2ccc3c(c2)CCO3)C1)N1CCCC1` (stereo not drawn), the cytotoxicity at 10 µM is -19.8%. Regarding `CCN(CC)c1ncccc1CNCc1cc2ccccc2s1`, the cytotoxicity at 10 µM turned out to be 4.43%. As for `COc1cccc(-n2cc(-c3ccnc(N[C@H](CO)C(C)C)n3)cn2)c1`, the cytotoxicity at 10 µM was -2.04%. As to `O=C(c1cc(-c2ccc(O)cc2)n[nH]1)N1CCCC1c1cccnc1` (stereo not drawn), the cytotoxicity at 10 µM is -4.09%. For `C[C@@H]1CN(S(=O)(=O)c2ccc(F)cc2Cl)C[C@]1(C)O`, the cytotoxicity at 10 µM was -2.83%. As to `O=C(NCc1ccc(CO)cc1)C1CCOc2ccccc2C1` (stereo not drawn), the cytotoxicity at 10 µM is -3.54%. Next, `Cn1c(CN2CCCC2)nnc1C1CCCN(C(=O)N2CCOCC2)C1` (stereo not drawn): -0.193%; `Cc1nc2c(c(NCC(=O)NC(C)C)n1)Cc1ccccc1OC2`: 4.81%.

`O=C(CCCOCc1ccccc1)N1CCCC(c2ncc[nH]2)C1` (stereo not drawn): the cytotoxicity at 10 µM was 8.54%. With `CC[C@@H](CO)NC(=O)c1cccc(CCC(C)(C)O)c1`, the cytotoxicity at 10 µM is -3.33%.

For the compound `COc1ccc(CN2CCC3(CCCN(C)C3=O)C2)c(OC)c1C` (stereo not drawn), the cytotoxicity at 10 µM is -0.409%. For the compound `O=S(=O)(CC1CC1)c1ncc(CN2CCSCC2)n1CC1CCCO1` (stereo not drawn), the cytotoxicity at 10 µM was -1.07%.

As to `CCCc1cc(NCc2ccc(CO)cc2)n2nccc2n1`, the cytotoxicity at 10 µM was -14.1%. In the case of `O=C(c1ccc(=O)[nH]c1)N1CCCC1c1nc2cc(F)ccc2[nH]1` (stereo not drawn), the cytotoxicity at 10 µM worked out at 14.3%. On to `CC(C)c1cc(C2CCCN2C(=O)CN2C(=O)CCNC2=O)no1` (stereo not drawn), for which the cytotoxicity at 10 µM was determined as 18.8%. Next, `Cc1cc2nc(C(C)C)cc(N3CCN(S(N)(=O)=O)CC3)n2n1`: -11.3%; `COCCOCC(=O)N(Cc1cccc(C)c1)C(C)C`: -12.4%; `CN1CCN(C2CCN(CCOc3cccc(F)c3)CC2)C1=O`: -2.45%. Next, `CN(C(=O)C1CCCC1)C(c1cccc(F)c1)c1ccccn1` (stereo not drawn): 6.07%; `O=C(CS(=O)(=O)Cc1ccccc1)NC1CCCCNC1=O` (stereo not drawn): -1.46%. In the case of `CC(C)c1nnc2n1CCN(CCC(=O)Nc1sccc1C#N)C2`, the cytotoxicity at 10 µM is -25.8%. Turning to `CC(C)c1n[nH]c(C2CN(C(=O)c3cn4ccccc4n3)CCO2)n1` (stereo not drawn), the cytotoxicity at 10 µM was found to be 0.153%. With `Cc1nc(C)n(CC2CN(Cc3ccccc3C#N)CCO2)n1` (stereo not drawn), the cytotoxicity at 10 µM is -8.8%. Regarding `O=C(c1cc(-c2cccs2)on1)N1CCCCC1Cn1cccn1` (stereo not drawn), the cytotoxicity at 10 µM is -2.93%. For `CC(C)c1ncncc1C(=O)N1CCN(Cc2ccccn2)CC1`, the cytotoxicity at 10 µM was -2.87%. Take `CCc1nc(C2CCCN2C(=O)Cc2cccs2)no1` (stereo not drawn): the cytotoxicity at 10 µM is -7.85%.

In the case of `Cc1cnn(CC2CCCN2Cc2c(C)noc2C)c1` (stereo not drawn), the cytotoxicity at 10 µM was -15.8%. For the compound `COc1ccc(-c2nc(CN3CCc4cncnc4C3)no2)cc1`, the cytotoxicity at 10 µM is -3.92%.

For the compound `CCC1CN(CC(=O)N2CCCC2)CCN1CCOC` (stereo not drawn), the cytotoxicity at 10 µM is -4.22%.

`O=C(CN1CCc2c(ncn2C2CC2)C1)NC1CCOCC1`: the cytotoxicity at 10 µM is -13.4%.

Consider `CCc1nc(C2CCCN(C(=O)c3ccc4[nH]cnc4c3)C2)no1` (stereo not drawn), for which the cytotoxicity at 10 µM was 1.48%. In the case of `COc1c(C2CCCN2C(=O)c2cnccn2)c(C)nn1C` (stereo not drawn) it was 0.501%; in that of `CC(C)c1nnc2n1CCN(C(=O)c1cccc(OCC(N)=O)c1)C2`, -4.38%; in that of `Cc1nc(C)n(CC2CCCN2Cc2ccccn2)n1` (stereo not drawn), -0.186%. In the case of `Cc1nc(CN2CCCC2Cn2cncn2)nc2ccccc12` (stereo not drawn) it was -1.63%; in that of `CN(Cc1nc2c(cnn2C)c(=O)[nH]1)Cc1ccccc1Cl`, -5.82%. Take `CC(C)=CCN(C)C1CCCN(Cc2noc(C)n2)C1` (stereo not drawn): the cytotoxicity at 10 µM was -19.6%. As to `CC(NCc1c(C(C)C)nn(C)c1N1CCOCC1)C(N)=O` (stereo not drawn), the cytotoxicity at 10 µM was -5.23%. Consider `O=C(Nc1ccccc1OC(F)F)C1=NN(c2ccccc2)C(=O)CN1`, for which the cytotoxicity at 10 µM was -3.58%. Consider `CCc1n[nH]c(C2CN(C(=O)c3cc4c(s3)CCCC4)CCO2)n1` (stereo not drawn), for which the cytotoxicity at 10 µM is -10.1%. Take `CC(C)c1n[nH]c(C2CN(C(=O)CCn3ccccc3=O)CCO2)n1` (stereo not drawn): the cytotoxicity at 10 µM is 4.48%.

As for `Cc1cnc(CN(C)CC2CCCN2c2cccnn2)cn1` (stereo not drawn), the cytotoxicity at 10 µM was -0.241%. Take `CCc1n[nH]c(C2CN(C(=O)c3cnc[nH]3)CCO2)n1` (stereo not drawn): the cytotoxicity at 10 µM was -0.481%. As to `c1cnn(CCNCc2csc(-c3ccsc3)n2)c1`, the cytotoxicity at 10 µM was found to be 1.97%. In the case of `O=C(NCc1cncc2c1CCN(Cc1ccoc1)C2)C1CC1`, the cytotoxicity at 10 µM worked out at 4.03%. As to `Cc1cccc(CN2CC[C@@H]3[C@@H]2CCN3C(=O)c2ccoc2C)n1`, the cytotoxicity at 10 µM was -3.99%. For `O=C1CC[C@H]2[C@H](CCN2C(=O)C2CCCO2)N1Cc1cccnc1` (stereo partly drawn), the cytotoxicity at 10 µM is -8.6%. On to `CCOC(=O)[C@]12CCCN(Cc3nccs3)C[C@H]1CN(S(C)(=O)=O)C2`, for which the cytotoxicity at 10 µM was -5.79%. `COc1ncccc1CN1C[C@@H]2COC[C@]2(CNS(C)(=O)=O)C1`: the cytotoxicity at 10 µM amounted to 8.01%. For `FC(F)(F)c1ccnc(N2C[C@H]3CCN(c4cccnc4)C[C@H]3C2)n1`, the cytotoxicity at 10 µM came out at 6.88%. Take `OC(CN1CCN(Cc2cc(F)cc(F)c2)CC1)C1CC1` (stereo not drawn): the cytotoxicity at 10 µM was 11.5%. With `Cc1ccoc1C1=NNC(=CN2CCn3c(nnc3C3CC3)C2)O1`, the cytotoxicity at 10 µM stood at 7.65%.
